A selection: hits, their analogues and other compounds. The true share with any hit is near 5.6%.
XBP1 UPR activ – activators of adaptive XBP1 UPR arm, primary screen, cell-based, CHO-XBP1 luciferase reporter, luminescence, uHTS. IRE1-XBP1 UPR activation; percent of tunicamycin response, DMSO as zero. activation, % at 20 µM. 330,000 compounds, 0.33% hits;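 active = versus positive control, 20 µM dose yields 30% or more activation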;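 note: 100% = tunicamycin at 10 µg/mL and 0% = DMSO only wells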
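Assay system: CHO-XBP1 luciferase reporter cells; Schedule: 6 h treatment, 37 °C; Detection: glow luminescence from Steady-Glo reagent; Benchmarks: high control tunicamycin 10 µg/mL final, low control DMSO vehicle only.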
NR3A LBD binder – binders of NR3A ligand-binding domain, primary screen, biophysical, differential scanning fluorimetry, uHTS. Glutamate receptor ionotropic, NMDA 3A (GRIN3A) ligand-binding domain. NR3A LBD differential scanning fluorimetry, Tm shift; 0% = protein alone, 100% = glycine-bound protein. Tm shift relative to glycine control, % at 25 µM. 340,000 compounds, 2.5% hits. AID 1259313, 2017;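 active = melting temperature shift of at least 10% of the positive control shift, at one fixed dose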
aDG glyco up – activators of alpha-DG glycosylation, primary screen, uHTS, Pro5-aDG cells, AlphaScreen | activation, % at 10 µM | alpha-DG glycosylation AlphaScreen (IIH6); 0% Pro5, 100% B10-LARGE cell signal | 360,000 compounds, 0.22% hits;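 active = activation of at least 8% versus controls, or a plate z-score of at least 8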;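 note: Pro5 are CHO cells carrying HIG-tagged alpha-DG that lacks glycosylation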
CHOP inh – inhibitors of CHOP promoter induction, primary screen, cell-based, unfolded protein response, luciferase reporter | AID 2732, 2010 | 220,000 compounds, 3.8% hits | inhibition, % at 10 µM | CHO-K1 CHOP-promoter luciferase, tunicamycin-induced, 15-18 h;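 active = compounds that reduced the stress-induced luciferase reporter signal by more than about 70% of percent inhibition, limit read from the data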;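 note: 0% = tunicamycin plus vehicle and 100% = wells without tunicamycin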
MPTP inh – mitochondrial permeability transition pore inhibitors, primary screen, biochemical, isolated mouse mitochondria, absorbance | Ca2+ swelling absorbance, 30 min | inhibition, % at 10 µM | 360,000 compounds, 1.4% hits | AID 602449, 2012;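 active = inhibition of 50% or more, scaled per plate between neutral and stimulator controls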;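 note: 0% = DMSO wells given calcium and 100% = 1 mM EGTA wells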
CHOP UPR activ – activators of apoptotic CHOP UPR arm, primary screen, cell-based, CHO-CHOP luciferase reporter, luminescence, uHTS; UPR activation; percent of tunicamycin response over DMSO baseline; activation, % at 10 µM; 330,000 compounds, 0.34% hits;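 active = at 10 µM dose, activation of 40% or more, normalized to positive control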;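 note: 100% = tunicamycin at 10 µg/mL and 0% = DMSO alone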
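measured by = luciferase luminescence | assay system = CHO-CHOP cells, stable luciferase reporter of PERK-eIF2a-CHOP signalling | amount = 500 reporter cells seeded per well | timing = 6 h compound exposure at 37 °C after overnight seeding | controls = positive tunicamycin 10 µg/mL, negative DMSO alone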
The depositor's hits bear a star; . = no result given.

SMILES	XBP1 UPR activ	NR3A LBD binder	aDG glyco up	CHOP inh	MPTP inh	CHOP UPR activ
Cc1ccc(-c2nc(Nc3ccc(O)cc3)c3ccccc3n2)cc1	24.1	33.9*	0.2	.	2.3	2.8
CC(C)C[C@H]1CN([C@@H](CC(C)C)CN2CCCC2CN2C(=S)NC[C@@H]2Cc2ccc(O)cc2)C(=S)N1CC1CCCCC1 (stereo not given in full)	.	13.2*	0.2	.	3.9	.
CC(=O)Nc1cc(-c2ccc(Cl)cc2)[nH]n1	1.9	0.9	-0.1	-26.2	-0.1	3.1
NNC(=O)c1cc(-c2cccs2)nc2ccccc12	-0.5	0.6	-0.1	17.0	-0.7	3.7
O=C(NCc1cccs1)c1noc2c1CCCC2	2.5	11.2*	0.2	.	0.6	3.1
CCOC(=O)[C@]12CCC=C1N(Cc1cccc3ccccc13)C(=O)[C@H](CC(=O)NCC13CC4CC(CC(C4)C1)C3)C2	.	.	0.0	.	-1.1	.
CCOC(=O)[C@@H](NC(=O)/C=C/[C@H]1O[C@@H](n2ccc(=O)[nH]c2=O)[C@H](O)[C@@H]1O)C(C)C	.	.	-0.1	.	-1.2	.
O=C(CN(c1ccc(Cl)c(C(F)(F)F)c1)S(=O)(=O)c1ccccc1)N1CCOCC1	2.4	14.0*	0.0	26.2	2.3	0.5
COc1ccc2cc(C(=O)N(C)CC(=O)Nc3ccccc3Br)ccc2c1	-0.6	1.2	-0.4	.	4.2	4.0
COc1ccc(/C=N/NC(C)(C)C)c(OC)c1	0.5	2.7	-0.1	2.8	1.2	-0.9
COc1ccc(-c2cc(C(F)(F)F)nc(SCC(=O)NCc3cccs3)n2)cc1	0.4	-15.4	0.0	70.3*	-1.1	-1.5
CCOc1ccc(S(=O)(=O)n2cc(-c3ccccc3)c(N)n2)cc1	3.1	-12.0	0.3	14.0	0.7	1.3
COC(=O)c1ccc(/C=C2\N=C(SC)SC2=O)cc1	-1.1	-2.0	-0.1	53.3	0.5	-0.4
Cc1cccnc1Nc1nc(-c2ccc(O)cc2O)cs1	8.0	25.1*	0.5	43.6	-0.7	2.9
COc1cc2nc(NC(=O)c3ccccc3)sc(=O)c2cc1OC	1.1	42.3*	-0.1	.	0.1	-1.4
CN(C)c1cccc(C(=O)Nc2cccc(S(=O)(=O)NC3=NCCC3)c2)c1	-0.2	-3.3	0.0	.	-0.2	2.9
CN(Cc1cccc(F)c1)C(=O)c1ccccc1Sc1ccccc1C#N	-4.7	0.2	0.5	.	-0.1	1.4
Cc1c(Cl)cccc1NC(=O)Cc1ccc([N+](=O)[O-])cc1	-0.1	-2.2	0.0	6.9	34.7	-3.4
O=C(c1ccc(F)cc1)n1ccc(-c2cnc(-c3ccccc3)s2)n1	-1.1	-0.4	0.5	47.6	-0.2	1.0
O=C(NCCc1ccccc1F)N[C@@H](Cc1ccccc1)C(=O)O	-7.3	5.2	-0.1	.	0.4	0.0
Cc1cccc(-c2noc(CN(C(=O)CCc3ccccc3)C(C)C)n2)c1	0.5	6.8	-0.1	70.4*	0.2	2.1
Oc1cccc(Nc2ncnc3c2oc2ccccc23)c1	15.6	21.8*	-0.2	.	0.0	5.0
O=C(Nc1cc(Cl)cc(Cl)c1)c1ccc(Cn2c(=O)[nH]c3ccsc3c2=O)cc1	-1.5	-1.7	-0.1	94.2*	0.8	-0.5
Cc1cc(C)n(-c2ccc(C(=O)Nc3cccc([N+](=O)[O-])c3)cc2)n1	-3.3	18.6*	2.0	-15.6	1.7	0.5
Cc1cccc(C)c1NC(=O)CSc1nc(COc2ccccc2)nc2ccccc12	1.8	-4.7	0.1	88.5*	2.7	0.3
SMILES	XBP1 UPR activ	NR3A LBD binder	aDG glyco up	CHOP inh	MPTP inh	CHOP UPR activ
CC(C)CC(=O)N1CC=CC[C@@H](c2ccc(Cl)cc2)N(Cc2ccc(Cl)cc2)C(=O)[C@@H]1Cc1ccccc1	.	11.5*	0.4	.	6.5	.
CN1CCCC(OC(=O)c2ccccc2Br)C1 (stereo not given)	-1.7	-1.3	-0.1	.	0.6	1.9
CCSc1n[nH]c2nc3c(c(=O)n12)C1(CCCCC1)Cc1ccccc1-3	3.9	0.0	-0.1	3.1	33.0	-0.4
CCc1ccc(NC(=O)CSc2nnc(-c3n[nH]c4ccccc34)n2-c2ccccc2)cc1	1.4	22.8*	0.0	49.2	1.8	1.4
N#C/C(=C\c1ccc(-c2ccccc2[N+](=O)[O-])o1)C(=O)Nc1nc(-c2cccs2)cs1	0.1	11.7*	-0.3	16.6	20.7	2.2
FC(F)(F)c1cnc(COc2ccc(Cl)cc2Cl)c(Cl)c1	-0.7	15.4*	0.2	56.4	0.9	3.9
Oc1ccc(Nc2nc(-c3ccccc3O)nc3ccccc23)cc1	7.6	35.9*	0.0	.	2.1	0.7
CC(=O)Nc1ccc2c(c1)C(=O)c1ccc(Cl)cc1-2	.	1.8	-0.1	.	0.3	.
O=C(NNc1nc(N2CCOCC2)nc(N2CCOCC2)n1)Nc1ccc(Cl)cc1	-2.5	.	.	4.2	.	-1.4
CC1CN(CC(=O)Nc2nc3ccccc3s2)CC(C)O1 (stereo not given)	-0.9	0.1	0.0	.	0.2	0.4
Cc1ccc(-c2nc(Nc3cccc(O)c3)c3ccccc3n2)cc1	0.7	42.4*	0.1	.	2.0	4.5
O=C(CSc1n[nH]c(-c2ccncc2)n1)Nc1ccccc1	-3.5	27.4*	0.0	.	-0.1	-0.1
CCC(=O)Nc1ccc(Cl)c(NC(=S)NC(=O)COc2ccc(Cl)cc2)c1	-3.8	25.9*	-0.1	60.4	8.4	4.7
COc1ccc(/C=N/NC(=O)CSc2nnc(CCCc3ccc(OC)c(C)c3)o2)cc1	-7.0	-1.2	0.3	70.2*	-3.4	0.0
CC1(c2ccccc2)CC(C)(C)N2C(=O)Cc3cccc1c32 (stereo not given)	-1.5	-0.8	0.5	71.9*	14.4	0.8
COc1cc(/C=C2/C(=O)ON=C2c2ccccc2)ccc1O	8.1	10.7*	0.0	67.4	5.7	20.5
O=C(Nc1ccc(Cl)cc1)c1nc[nH]c1C(=O)NCc1ccccc1	1.1	24.4*	1.6	.	2.9	-1.2
O=C(Nc1ccc([N+](=O)[O-])cc1)c1ccc(S(=O)(=O)N2CCCC2)cc1	6.3	10.6*	-0.1	.	0.8	0.8
CC(=O)Nc1cccc(C(=O)N/N=C/c2c[nH]c3ccccc23)c1	-2.7	30.0*	0.1	.	-1.5	-0.9
CC(C)c1nc(SCC(=O)c2ccc(F)cc2)c2ccccc2n1	5.9	-0.4	0.1	83.7*	-0.8	-0.7
